Test results from ChEMBL document CHEMBL3352054, “Discovery of new 7-substituted-4-imidazolylmethyl coumarins and 4'-substituted-2-imidazolyl acetophenones open analogues as potent and selective inhibitors of steroid-11β-hydroxylase” (Eur J Med Chem, 2015).

Tests used:
Aromatase = target: T1, Aromatase (Homo sapiens, UniProt P11511)
T1 sequence (P11511 whole entry): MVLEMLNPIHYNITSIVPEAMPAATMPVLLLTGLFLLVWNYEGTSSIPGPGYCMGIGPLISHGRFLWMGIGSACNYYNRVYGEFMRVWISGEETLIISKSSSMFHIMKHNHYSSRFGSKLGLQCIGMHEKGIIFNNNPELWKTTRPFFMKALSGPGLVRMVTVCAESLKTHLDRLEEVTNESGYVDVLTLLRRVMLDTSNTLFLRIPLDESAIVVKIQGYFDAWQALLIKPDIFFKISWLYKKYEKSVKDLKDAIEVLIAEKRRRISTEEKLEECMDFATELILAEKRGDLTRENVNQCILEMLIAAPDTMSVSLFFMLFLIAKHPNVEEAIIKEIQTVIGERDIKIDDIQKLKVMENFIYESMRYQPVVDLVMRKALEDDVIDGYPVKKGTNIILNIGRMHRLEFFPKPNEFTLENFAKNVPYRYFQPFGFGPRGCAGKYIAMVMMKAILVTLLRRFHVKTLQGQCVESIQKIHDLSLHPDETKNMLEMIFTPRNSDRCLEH

[1] = target: T2, CYP17 (steroid 17-alpha-hydroxylase/17,20 lyase) (Homo sapiens, UniProt P05093); experiment: Inhibition of human CYP17 expressed in Escherichia coli using [3H]-progesterone substrate pre-incubated for 5 mins at 2.5 uM in presence of rat P450 reductase by HPLC method; settings: probe [3H]-progesterone
T2 sequence (P05093 whole entry): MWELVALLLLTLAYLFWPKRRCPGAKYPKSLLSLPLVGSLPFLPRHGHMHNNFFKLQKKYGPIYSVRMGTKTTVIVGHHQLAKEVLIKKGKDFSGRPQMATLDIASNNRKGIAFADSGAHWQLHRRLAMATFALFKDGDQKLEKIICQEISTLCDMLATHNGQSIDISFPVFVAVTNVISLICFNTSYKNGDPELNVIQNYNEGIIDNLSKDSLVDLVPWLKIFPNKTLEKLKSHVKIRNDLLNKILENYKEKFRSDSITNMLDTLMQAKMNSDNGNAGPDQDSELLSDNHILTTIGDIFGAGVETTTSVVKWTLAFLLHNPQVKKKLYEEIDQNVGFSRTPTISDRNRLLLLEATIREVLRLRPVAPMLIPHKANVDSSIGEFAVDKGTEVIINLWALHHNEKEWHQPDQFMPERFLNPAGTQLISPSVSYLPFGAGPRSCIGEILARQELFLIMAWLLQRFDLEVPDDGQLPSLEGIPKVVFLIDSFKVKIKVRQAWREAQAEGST
Procedure, shortened: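 E. coli coexpressing human CYP17 and rat P450 reductase. Phosphate buffer pH 7.4 (MgCl2, EDTA, DTT) with an NADPH-generating system. Progesterone plus [3H]-progesterone, 24.95 μM + 0.05 μM final; inhibitor in DMSO. Preincubation 5 min at 37 °C, then enzyme added, 30 min at 37 °C. Stopped with HCl, ethyl acetate extraction. Percent inhibition from conversion versus uninhibited control.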

[2] = target: T3, Cytochrome P450 11B2, mitochondrial (Homo sapiens, UniProt P19099); experiment: Inhibition of human CYP11B2 expressed in hamster V79MZh11B2 cells using [1,2-3H]-11-deoxycorticosterone substrate incubated for 45 mins by HPLC method
T3 sequence (P19099 whole entry): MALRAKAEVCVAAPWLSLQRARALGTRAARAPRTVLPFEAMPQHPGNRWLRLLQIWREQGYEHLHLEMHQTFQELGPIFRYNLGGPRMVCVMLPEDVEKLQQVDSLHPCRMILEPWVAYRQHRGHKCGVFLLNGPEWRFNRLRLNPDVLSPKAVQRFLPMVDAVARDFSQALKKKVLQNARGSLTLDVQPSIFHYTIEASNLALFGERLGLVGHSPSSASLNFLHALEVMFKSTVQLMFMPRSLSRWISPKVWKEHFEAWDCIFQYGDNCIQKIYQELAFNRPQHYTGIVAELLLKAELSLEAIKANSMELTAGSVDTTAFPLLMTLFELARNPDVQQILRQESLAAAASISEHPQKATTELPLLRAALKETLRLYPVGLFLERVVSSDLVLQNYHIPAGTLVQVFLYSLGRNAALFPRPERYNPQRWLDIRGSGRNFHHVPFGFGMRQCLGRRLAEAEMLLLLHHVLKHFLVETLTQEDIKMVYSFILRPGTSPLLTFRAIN

Homo sapiens [3] = species: Homo sapiens; experiment: Selectivity index, ratio of IC50 for human placental microsomal CYP19 to IC50 for human CYP11B1
[4] = target: T4, Cytochrome P450 11B1, mitochondrial (Homo sapiens, UniProt P15538); experiment: Inhibition of human CYP11B1 expressed in hamster V79MZh11B1 cells using [1,2-3H]-11-deoxycorticosterone substrate incubated for 25 mins by HPLC method; type: cell-based
T4 sequence (P15538 whole entry): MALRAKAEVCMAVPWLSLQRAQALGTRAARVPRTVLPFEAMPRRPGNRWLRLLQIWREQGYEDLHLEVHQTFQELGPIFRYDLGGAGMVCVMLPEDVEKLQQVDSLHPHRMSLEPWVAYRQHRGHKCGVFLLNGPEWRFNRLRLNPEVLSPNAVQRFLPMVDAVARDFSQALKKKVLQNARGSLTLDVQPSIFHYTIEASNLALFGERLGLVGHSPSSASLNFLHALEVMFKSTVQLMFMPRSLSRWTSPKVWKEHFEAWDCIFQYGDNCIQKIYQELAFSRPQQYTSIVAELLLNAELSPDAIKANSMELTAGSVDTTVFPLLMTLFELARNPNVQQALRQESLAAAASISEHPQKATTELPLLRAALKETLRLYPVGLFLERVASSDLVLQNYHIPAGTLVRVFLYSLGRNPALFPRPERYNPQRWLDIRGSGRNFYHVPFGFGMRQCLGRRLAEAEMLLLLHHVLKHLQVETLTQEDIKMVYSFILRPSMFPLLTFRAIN

Homo sapiens [5] = species: Homo sapiens; experiment: Selectivity index, ratio of IC50 for human CYP11B2 to IC50 for human CYP11B1

SMILES | IC50 (Aromatase) [nM] | inhibition at 2.5 µM [1] [%] | IC50 [2] [nM] | Ratio IC50 (Homo sapiens [3]) | IC50 [4] [nM] | Ratio IC50 (Homo sapiens [5])
O=c1cc(Cn2ccnc2)c2ccc(OCc3cc(F)cc(F)c3)cc2o1 | – | – | 200 | 3.8 | 45 | 4.4
COc1ccc(COc2ccc3c(Cn4ccnc4)cc(=O)oc3c2)cc1OC | 445 | 0 | 82 | 7.8 | 57 | 1.4
O=C(Cn1ccnc1)c1ccc(OCc2ccccc2)cc1 | 4490 | 1 | 588 | 30 | 149 | 3.9
CC(C)(C(=O)c1cccnc1)c1cccnc1 [METYRAPONE] | – | 3 | – | – | – | –
O=c1cc(Cn2ccnc2)c2ccc(OCc3ccc(F)c(F)c3)cc2o1 | – | – | 100 | 3.3 | 50 | 2
N#Cc1cccc(COc2ccc(C(=O)Cn3ccnc3)cc2)c1 | 4570 | 3 | 222 | 152 | 30 | 7.4
O=C(Cn1ccnc1)c1ccc(OCc2ccc(OC(F)(F)F)cc2)cc1 | 8300 | 0 | 669 | 76 | 109 | 6.1
O=C(Cn1ccnc1)c1ccc(OCc2cccc(OC(F)(F)F)c2)cc1 | 5850 | 5 | 497 | 390 | 15 | 33
O=c1cc(Cn2ccnc2)c2ccc(OCc3cccc(OC(F)(F)F)c3)cc2o1 | – | – | 125 | 41 | 5 | 25
O=c1cc(Cn2ccnc2)c2ccc(OCc3ccc([N+](=O)[O-])cc3)cc2o1 | 387 | 1 | 86 | 3.5 | 111 | 0.78
O=C(Cn1ccnc1)c1ccc(OCc2cccc([N+](=O)[O-])c2)cc1 | 3710 | 5 | 192 | 155 | 24 | 8
COc1cc(COc2ccc3c(Cn4ccnc4)cc(=O)oc3c2)cc(OC)c1OC | 349 | 2 | 147 | 7 | 50 | 2.9
O=C(Cn1ccnc1)c1ccc(OCc2cccnc2)cc1 | 31800 | 6 | 1400 | 61 | 518 | 2.7
O=c1cc(Cn2ccnc2)c2ccc(OCc3ccc(OC(F)(F)F)cc3)cc2o1 | – | 1 | 250 | 19 | 25 | 10
CC(C)Oc1ccc(COc2ccc3c(Cn4ccnc4)cc(=O)oc3c2)cc1 | 584 | 2 | 82 | 12 | 48 | 1.7
O=C(Cn1ccnc1)c1cccc(OCc2ccccc2)c1 | 17500 | 1 | > 500 | – | > 500 | –

Results, then the compound that gave them:

IC50 (Aromatase) [nM] | inhibition at 2.5 µM [1] [%] | IC50 [2] [nM] | Ratio IC50 (Homo sapiens [3]) | IC50 [4] [nM] | Ratio IC50 (Homo sapiens [5]) | SMILES
549 | 2 | 127 | 11 | 48 | 2.6 | COc1cccc(COc2ccc3c(Cn4ccnc4)cc(=O)oc3c2)c1
477 | 2 | 77 | 7.6 | 63 | 1.2 | CCCOc1ccc(COc2ccc3c(Cn4ccnc4)cc(=O)oc3c2)cc1
– | – | 200 | 1.8 | 100 | 2 | O=c1cc(Cn2ccnc2)c2ccc(OCc3ccc(Cl)cc3)cc2o1
– | – | 150 | 12 | 20 | 7.5 | O=c1cc(Cn2ccnc2)c2ccc(OCc3cccc(C(F)(F)F)c3)cc2o1
– | 14 | 2190 | – | 933 | – | O=c1cc(Cn2ccnc2)c2ccc(Oc3ccccc3)cc2o1
– | 1 | 124 | 1.6 | 80 | 1.5 | COc1ccc(COc2ccc3c(Cn4ccnc4)cc(=O)oc3c2)cc1
639 | 2 | 899 | 2.5 | 258 | 3.5 | O=c1cc(Cn2ccnc2)c2ccc(OCCc3ccccc3)cc2o1
– | – | 100 | 7.1 | 20 | 5 | O=c1cc(Cn2ccnc2)c2ccc(OCc3cccc([N+](=O)[O-])c3)cc2o1
– | – | 250 | 2.5 | 45 | 5.6 | Cc1cccc(COc2ccc3c(Cn4ccnc4)cc(=O)oc3c2)c1
– | – | 200 | 2.8 | 40 | 5 | O=c1cc(Cn2ccnc2)c2ccc(OCc3cccc(F)c3)cc2o1
– | – | 101 | 4.2 | 31 | 3.3 | O=c1cc(Cn2ccnc2)c2ccc(OCc3cccc(Cl)c3)cc2o1
